KCC2 mod: KCC2 cotransporter modulators, thallium flux, primary screen, cell-based, HEK293 KCC2, FluoZin-2 fluorescence, MLSMR | Solute carrier family 12 member 5 (Homo sapiens), Q9H2X9 | B-score of Tl+ flux slope (higher = more flux/activation; lower = inhibition) at 10 µM | actives 2.2% (n = 190,000) | KCC2 cells, thallium flux FluoZin-2 fluorescence | AID 1456, 2008;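 active = thallium flux slope and its plate-corrected score both differing from the plate sample mean at a set confidence after two filtering rounds, in either direction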;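 also: slope of fluorescence scaled to starting intensity during 10 to 20 s after thallium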
WT yeast gro inh: growth inhibition of WT strain, primary screen, mitochondrial fusion inhibitor project, WT and mutant strains, chemical genetic. mitochondrial fusion phenotypic screen. inhibition, % at 10 µM. actives 2.1% (n = 190,000); in the data active = inhibition above about 58%; tested in S. cerevisiae
Autophagy mod: autophagy modulators in MEF cells, primary screen, imaging, high-content, MEF GFP-LC3; MEF GFP-LC3 puncta imaging; test concentration mostly 10 µM; calls only at 10 µM (by protocol); actives 0.98% (n = 190,000); AID 463193, 2010;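 active = percentage of spot-positive cells more than 3 SD above its plate mean, without a fluorescence outlier flag or 80% toxicity; inconclusive = no clear call, values can overlap the other calls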;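 also: spot-positive cell cutoff set from DMSO-treated cells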
Insulin prom up: insulin promoter activators in MIN6 cells, imaging, high-content screening, mouse beta cells; MIN6 insulin promoter-GFP reporter; hits give high values; actives 0.3% (n = 190,000); AID 1625, 2009; z-score at 5 µM;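 active = z-score above 3 at 5 µM with at least 500 cells counted in the well; inconclusive = wells under 500 cells, flagged as cytotoxic or low count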
Rad51 HR inh: human RAD51 strand exchange inhibitors, primary screen, biochemical, fluorescence | hRad51 DNA strand exchange, fluorescence dequenching | DNA repair protein RAD51 homolog 1 (Homo sapiens), Q06609 | actives 0.085% (n = 200,000) | inhibition, % at 10 µM;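 active = inhibition above 40% at the single screening dose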;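 also: 0% = DMSO control wells and 100% = blanks with heterologous ssDNA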
Target sequence (Q06609 whole entry, looked up): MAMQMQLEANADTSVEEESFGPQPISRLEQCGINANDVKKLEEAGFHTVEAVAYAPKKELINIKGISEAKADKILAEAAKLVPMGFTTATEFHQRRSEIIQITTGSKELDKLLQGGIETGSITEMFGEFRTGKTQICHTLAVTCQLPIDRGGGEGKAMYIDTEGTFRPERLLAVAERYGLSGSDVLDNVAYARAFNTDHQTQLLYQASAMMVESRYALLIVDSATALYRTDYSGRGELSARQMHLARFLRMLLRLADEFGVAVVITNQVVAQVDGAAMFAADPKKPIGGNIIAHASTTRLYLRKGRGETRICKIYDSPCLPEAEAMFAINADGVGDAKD
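System: hRad51 filaments on single-stranded DNA; reagent: Fluorescein- and BHQ1-tagged 47-mer duplex; compound dosing: one concentration, 10 µM final; timing: filaments 15 min 37 °C, then compound 30 min; measured by: fluorescein emission 520 nm, excitation 485 nm; benchmarks: per-plate controls and blanks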
SKKanGAS inh: S. pyogenes SKKanGAS growth inhibitors in kanamycin, primary screen, streptokinase expression inhibitor project, SKKanGAS strain, BacTiter-Glo luminescence; inhibition, % at 7.5 µM; 6 h; actives 1.3% (n = 300,000); AID 1662, 2009;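 active = mean replicate score, as percent of positive control median, at least 50; inconclusive = mean below 50 but one replicate at or above 50; inactive = mean and every replicate below 50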;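 also: strain carries kanamycin resistance gene driven by streptokinase promoter and grows in 40 µg/ml kanamycin; loss of luminescence reflects streptokinase promoter inhibition or plain growth inhibition; 0% = median of DMSO wells and 100% = positive control at its reference dose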
KCC2 sec1: KCC2 modulators in sodium-free buffer, confirmation, cell-based, HEK293 KCC2, thallium flux, secondary assay; shares compounds with KCC2 mod; FluoZin2 fluorescence; hits give high values; normalised thallium flux (F/F0 slope) at 10 µM; actives 15% (n = 3,700);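 active = thallium flux slope above the same plate's solvent-only control mean plus 3 SD; inconclusive = the two replicate wells disagree; inactive = no significant difference from solvent-only control wells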
KCC2 bumet counter: thallium flux persisting under bumetanide in KCC2 cells, confirmation, counter-screen for KCC2 modulator project, cell-based, HEK293 KCC2, FluoZin2, secondary assay 3; normalized thallium flux at 10 µM; HEK293-KCC2 + bumetanide/ouabain; hits give high values; shares compounds with KCC2 mod; actives 49% (n = 3,700);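 active = thallium entry rate above the same plate's blocked-transporter control wells by more than 3 SD; inconclusive = the two repeat wells disagree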;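 also: raw slope of fluorescence over initial fluorescence between 10 and 20 s after thallium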
KCC2 sec2: KCC2 modulators without ouabain present, confirmation, cell-based, HEK293 KCC2, thallium flux, FluoZin2, secondary assay 2 | shares compounds with KCC2 mod | thallium flux FluoZin2 fluorescence; actives lie on both sides; F/F0 rise rate, 10–20 s post-thallium | normalized thallium flux at 10 µM | actives 23% (n = 3,700) | AID 1715, 2009;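 active = thallium flux slope more than 3 SD above or below the plate's solvent-only control mean, mostly below; inconclusive = the two repeat wells disagreed; inactive = no significant shift from solvent-only controls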;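 also: raw slope with 0.1% DMSO as baseline and bumetanide as block control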
HEK293 Tl flux: thallium flux modulation in parental HEK cells, confirmation, counter-screen for KCC2 modulator project, cell-based, counterscreen 1 | shares compounds with KCC2 mod | HEK293 parental cells, thallium flux FluoZin2, ouabain; baseline-ratio fluorescence slope, 10–20 s after thallium | thallium flux rate (normalised fluorescence) at 10 µM | actives 46% (n = 3,700);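 active = thallium flux rate significantly above the same plate's solvent-only control wells, beyond their mean plus 3 SD; inconclusive = the two replicate wells gave conflicting results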
KCC2 retest ouab: KCC2 inhibitors and activators, ouabain retest, confirmation, HEK-KCC2 cells. shares compounds with KCC2 mod. HEK293-KCC2, thallium flux FluoZin2 fluorescence; bidirectional: low = inhibitor, high = activator. raw Tl+ flux slope (below DMSO = inhibition, above = activation) at 10 µM. actives 48% (n = 3,700);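 active = thallium flux slope beyond 3 SD from same-plate DMSO control mean in most replicates, usually higher, sometimes lower; inconclusive = repeat tests gave conflicting results; inactive = no significant difference from controls in most replicates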;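 also: slope of initial-normalized fluorescence between seconds 10 and 20 after thallium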
HEK counter2: native HEK Tl+ uptake effects, second counter-screen – HEK cells, counterscreen 2, counter-screen for KCC2 modulator project, confirmation; HEK293 parental, thallium flux FluoZin-2 fluorescence slope; thallium flux slope at 10 µM; AID 1718, 2009; actives 33% (n = 3,700); shares compounds with KCC2 mod;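 active = thallium flux slope above the same plate's solvent-control mean plus 3 SD in both duplicate wells; inconclusive = duplicate wells that disagreed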;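 also: run without ouabain in cells lacking the KCC2 cotransporter; slope of fluorescence scaled to its starting value between 10 and 20 s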
An asterisk follows results filed as active; i = inactive; ? = inconclusive; . = not tested or not shown. A selection: hits, their analogues and other compounds. The true share with any hit is near 4.2%.

SMILES | KCC2 mod | WT yeast gro inh | Autophagy mod | Insulin prom up | Rad51 HR inh | SKKanGAS inh | KCC2 sec1 | KCC2 bumet counter | KCC2 sec2 | HEK293 Tl flux | KCC2 retest ouab | HEK counter2
CC1CCc2sc(-c3n[nH]c(=S)o3)cc2C1 (centres undefined) | 39* | 52 | i | 0.27 | -6 | 13 | 0.021* | 0.1* | 0.032 | 0.03* | 0.053* | 0.015*
O=C(NC(=S)NCCC1=CCCCC1)c1ccccc1Br | 46* | 64* | i | 0 | 4 | ? | ? | 0.041* | 0.048* | 0.039* | 0.043* | 0.025*
COc1ccc(CN=C2NC(=O)CC(C(=O)Nc3ccccc3C)S2)cc1 (centres undefined) | -0.021 | -13 | i | -0.45 | 1 | -8 | . | . | . | . | . | .
CCOc1ccc(N2C(=O)CS/C2=N/NC(=O)COc2ccc3ccccc3c2)cc1 | -5* | 21 | i | . | -1 | -6 | 0.0087 | 0.006 | 0.029* | 0.0045 | 0.016* | 0.011
Nc1c(C(=O)c2ccccc2)sc2nsc(SCCN3CCCC3)c12 | 4.2* | . | . | . | -400 | 25 | 0.006* | 0.0072 | 0.03 | 0.0074 | 0.014* | 0.01
S=c1[nH]nc(-c2cccc(Cl)c2)n1/N=C/c1ccc(-c2ccccc2Br)o1 | 0.67 | . | . | 0.17 | -1 | 3 | . | . | . | . | . | .
CNc1cc(C)nc(-n2nc(C)cc2C)n1 | . | 12 | i | 0.41 | -9 | 18 | . | . | . | . | . | .
CC(=O)Nc1ccccc1C(=O)C(=O)Nc1ccc(F)c(Cl)c1 | . | . | . | . | . | -3 | . | . | . | . | . | .
CCOC(=O)c1cc(COc2cc(Cl)cc(Cl)c2)on1 | -0.57 | . | . | . | 19 | 17 | . | . | . | . | . | .
CCCn1c(=O)c(C(=O)Nc2ccccc2)c(O)c2ccccc21 | 1.4 | 4 | i | . | 14 | -3 | . | . | . | . | . | .
O=C(C1CC(c2ccc(F)cc2)=NO1)N1CCc2ccccc2C1 (centres undefined) | -0.77 | 4 | i | 0.77 | -3 | -7 | . | . | . | . | . | .
COc1ccc(-c2nc(C)ncc2-c2csc(C)n2)c(O)c1 | -0.6 | 4 | i | -0.09 | 7 | -8 | . | . | . | . | . | .
COC(=O)c1ccccc1NC(=O)N[C@@H](C)C(=O)OC | . | -8 | i | . | 11 | -7 | . | . | . | . | . | .
O=S(=O)(Nc1nc2ccccc2nc1Nc1cccc(S(=O)(=O)N2CCCCC2)c1)c1ccccc1 | -3.5* | -10 | i | -0.97 | -6 | 64* | 0.0063 | 0.0068 | 0.026 | ? | ? | 0.0097
O=c1c(-c2ccc(F)cc2)coc2cc(O)ccc12 | -5.8* | 45 | i | -0.35 | -4 | 4 | 0.0084 | 0.0065 | 0.028 | 0.0078 | 0.021* | ?
CCN1C(=O)/C(=C\N(C)C)NC1=S | -0.081 | -19 | i | 0.27 | . | 0 | . | . | . | . | . | .
CCOc1ccc(S(=O)(=O)NCCC(=O)NC2CCCCC2)cc1 | . | . | . | . | . | -1 | . | . | . | . | . | .
O=c1c(Br)c(Br)cnn1-c1ccccc1 | -2.7 | 32 | i | ? | 16 | . | . | . | . | . | . | .
COc1ccccc1NC(=O)c1ccc(COc2ccccc2OC)o1 | -3.7* | -1 | i | -0.24 | -2 | -2 | 0.0054 | ? | ? | 0.0067 | ? | 0.011
CN(C)C1(CNC(=O)C2CCN(S(=O)(=O)c3cccc(C(F)(F)F)c3)CC2)CCCCC1 | . | . | . | . | . | 5 | . | . | . | . | . | .
Cn1cnc([N+](=O)[O-])c1N=C(N)N | 0.46 | . | . | 0.26 | 17 | -4 | . | . | . | . | . | .
CCN(CCCn1c(=S)[nH]c2ncccc2c1=O)c1ccccc1 | 78* | -11 | i | -0.46 | -3 | 9 | 0.019* | 0.14* | 0.038 | 0.12* | 0.12* | 0.023*
CC(CCc1ccccc1)NC(=O)C1CCCN(c2nnc(-n3cccc3)s2)C1 (centres undefined) | -4.4* | 0 | . | -0.17 | -4 | 2 | 0.0064 | 0.0049 | 0.03 | 0.008 | 0.015* | 0.011
CCCN(CC1CC1)C(=S)NC(=O)c1ccc(S(=O)(=O)N2CCOCC2)cc1 | 5.6* | -5 | i | -0.8 | 1 | 5 | 0.018 | 0.019* | 0.033 | 0.017* | 0.024* | 0.018*
COc1cc(/C=N/N(C)c2ccccc2)ccc1O | -4.1* | 19 | i | -0.92 | -16 | 3 | 0.006 | 0.0047 | 0.025* | 0.0069 | ? | 0.01
SMILES | KCC2 mod | WT yeast gro inh | Autophagy mod | Insulin prom up | Rad51 HR inh | SKKanGAS inh | KCC2 sec1 | KCC2 bumet counter | KCC2 sec2 | HEK293 Tl flux | KCC2 retest ouab | HEK counter2
O=c1c2sccc2[nH]c(=S)n1Cc1ccccc1 | 68* | -8 | i | 0.18 | 8 | -8 | 0.0088 | 0.11* | 0.084* | 0.086* | 0.094* | 0.079*
Cc1ccc(NNC(=O)Nc2ccc(Cl)cc2)nn1 | -0.13 | . | . | 0.05 | 25 | 3 | . | . | . | . | . | .
O=C(Cc1ccc(-n2cccc2)cc1)N1CCN(c2ccccc2F)CC1 | -6.8* | 7 | i | -0.07 | . | 5 | 0.0078 | 0.0055 | 0.032 | 0.0038 | 0.016* | 0.012
NNC(=O)c1cccn(Cc2cccc(C(F)(F)F)c2)c1=O | . | . | . | . | . | 4 | . | . | . | . | . | .
O=C(Nc1ccccn1)c1ccc(COc2ccccc2Cl)o1 | -4* | 35 | i | . | 2 | -7 | 0.0069 | 0.0047 | 0.024* | 0.0073 | 0.015* | 0.01
CC(C)NC(=O)c1onc(CSc2ccc(Cl)cc2)c1C(=O)NC(C)C | 2.4* | . | . | -0.52 | -10 | -2 | 0.0066 | 0.0045 | 0.027 | 0.0072 | 0.017 | 0.01
CC(C)(C)SCCNC(=O)/C=C/c1ccc([N+](=O)[O-])cc1 | -0.13 | 19 | i | 0.03 | 3 | 3 | . | . | . | . | . | .
